33 compounds from ChEMBL document CHEMBL4706516, “Development of dual inhibitors targeting pyruvate dehydrogenase kinases and human lactate dehydrogenase A: High-throughput virtual screening, synthesis and biological validation” (Eur J Med Chem, 2020) can be followed below.

Each structure is given as a SMILES string. Activity calls are given as the source filed them. The rule behind the calls is not given here.

Experiment [1] has as its target T1, L-lactate dehydrogenase A chain (Homo sapiens, UniProt P00338). As to the kind of experiment: Inhibition of LDHA (unknown origin) in presence of NADH and sodium pyruvate measured after 10 mins by enzymatic assay. In outline: (§1)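 LDHA at 5 nM final in buffer of 150 mM Tris-HCl pH 7.4 with EDTA and 0.01% Tween-20, compounds in 1% DMSO. Reaction started with substrate solution, final NADH 0.06 mM and sodium pyruvate 0.2 mM. After 10 min at room temperature, plates read at 340 nm. Screening done at a single concentration of 10.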

A short description of experiment [2]: Inhibition of pig PDK assessed as catalytic activity measured after 30 mins by microplate reader based assay. The arrangement: species or system Sus scrofa. In outline: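 Pig PDC preincubated 30 min at 37 °C in Mops pH 7.20 buffer with EDTA, KCl, MgCl2, acetyl-CoA, NADH, DTT and NaF. Kinase reaction started by adding ATP-containing buffer with or without compound; ATP-free wells serve as no-PDK controls. Reaction run 3 min at 37 °C, then stopped with ADP and pyruvate. Remaining PDC activity measured at 340 nm in Tris pH 7.8 with TPP, NAD+, pyruvate and CoA. IC50 is the mean of three independent experiments.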

Experiment [3] deals with T1, L-lactate dehydrogenase A chain. Kind of experiment: Inhibition of LDHA (unknown origin) in presence of NADH and sodium pyruvate at 10 uM by enzymatic assay relative to parent compound. In short, it runs like this: as §1
The species entered for experiment [4] is Sus scrofa. Kind of experiment: Inhibition of pig PDK assessed as catalytic activity at 10 uM by PDC assay.
The test system of experiment [5] is A549. Kind of experiment: Antiproliferative activity against human A549 assessed as cell growth inhibition at 20 uM measured after 72 hrs by MTT assay. Format: functional. In short, it runs like this: (§2)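 A549 cells grown in DMEM with 10% FBS and 1% penicillin/streptomycin, 5% CO2, humidified; exponential-phase cells used. Cells seeded at 2000/well, exposed to compound for 72 h, then MTT added and incubated 4 h before readout. Single-concentration screening at […]; EC50 values calculated from two independent experiments.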
In general terms: Tetrazolium assays rely on reduction of a dye to a coloured formazan, in cell work by metabolically active cells.

The test system of experiment [6] is A549. As to the kind of experiment: Anticancer activity against human A549 assessed as cell growth inhibition measured after 72 hrs by MTT assay. Format: functional, cell-based. As to conditions: A549, 72 h. In short, it runs like this:
as §2

Experiment [7] relates to A549. As to the kind of experiment: Metabolic modulatory effect in human A549 cells assessed as decrease in lactate formation measured after 4 hrs by Flex analyzer. It is filed as functional, cell-based. The settings on record: dose 10-40 µM. In outline: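 A549 cells, 2 × 10^5 per well, plated overnight, then treated at […] for 4 h at 37 °C. Medium collected and centrifuged 10 min at 10000 rpm to remove debris. Lactate in the medium measured on a Nova Bioprofile Flex analyzer.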

Experiment [8] deals with A549. As to the kind of experiment: Metabolic modulatory effect in human A549 cells assessed as increase in oxygen consumption rate at 10 to 40 uM measured after 4 hrs by seahorse XF24 extracellular flux analyzer assay. Format: functional, cell-based. As to conditions: dose 10-40 µM.

On to `Cc1ccccc1N1CCN(C(=O)COc2c(C)occc2=O)CC1`, for which the IC50 in experiment [1] and in experiment [2] was above 10 µM throughout.

`CC1(C)Cc2c(C#N)c(N3CCN(C(=O)C(=O)NCCO)CC3)nc(-c3ccccc3)c2CO1`: the inhibition entry in experiment [3] is “Active”. Further, in experiment [4], the inhibition came out at 50%. Also, in experiment [5], the inhibition result is “inactive”.

As to `Cc1occc(=O)c1OCCN1CCN(C(=O)c2ccc(C(F)(F)F)cc2)CC1`, the IC50 in experiment [1] is 4.7 µM; in experiment [2] it was 5.1 µM. In addition, the EC50 in experiment [6] is above 20 µM.

Take `Cc1occc(=O)c1OCC(=O)N1CCN(c2ccccc2F)CC1`: the IC50 in experiment [1] and in experiment [2] was above 10 µM each time.

Take `Cc1occc(=O)c1OCC(=O)N1CCN(c2ccccc2[N+](=O)[O-])CC1`: the 50% inhibitory concentration (IC50) in experiment [1] is above 10 µM; in experiment [2], 6.3 µM.

For the compound `O=C(CN1C(=O)c2ccccc2N2C(=O)c3ccccc3C12)NCCNc1ncccn1` (stereo unspecified), the inhibition entry in experiment [3] was “Active”. Moreover, the inhibition in experiment [4] was 50%. Also, the inhibition at 20 µM in experiment [5] amounted to 50%.

As to `Cc1occc(=O)c1OCCN1CCN(C(=O)c2ccc(F)cc2)CC1`, the 50% inhibitory concentration (IC50) was 0.15 µM in experiment [1] and 0.8 µM in experiment [2]. For the same compound, in experiment [6], the EC50 worked out at 13.2 µM. For the same compound, the Activity result in experiment [7] is “Dose-dependent effect”. Also, the outcome in experiment [8] was Active.

Regarding `Cc1cc(C)cc(N2CCN(C(=O)COc3c(C)occc3=O)CC2)c1`, the IC50 in experiment [1] was above 10 µM; in experiment [2], 8.1 µM.

As for `Cc1occc(=O)c1OCCN1CCN(C(=O)c2ccco2)CC1`, the IC50 was determined as 0.7 µM in experiment [1] and 1.6 µM in experiment [2]. The EC50 in experiment [6] was 15.7 µM. Also, the Activity entry in experiment [7] was “Dose-dependent effect”. Also, the result in experiment [8] was Active.

For `Cc1occc(=O)c1OCC(=O)N1CCN(c2ccc([N+](=O)[O-])cc2)CC1`, the values for the IC50 in experiment [1] and in experiment [2] were 6.9 µM and 0.8 µM, respectively.

On to `CCOC(=O)C(=O)N1CCN(c2nc(C)c3c(c2C#N)CCCC3)CC1`, for which, in experiment [3], the inhibition entry was “Active”. Further, the inhibition in experiment [4] came out at 50%. Besides, the inhibition entry in experiment [5] was “inactive”.

In the case of `Cc1occc(=O)c1OCC(=O)N1CCN(c2ccc(F)cc2)CC1`, the IC50 in experiment [1] came out at 3.7 µM; in experiment [2], 1.4 µM.

As to `Cc1occc(=O)c1OCCN1CCN(C(=O)c2ccc(Cl)cc2)CC1`, the IC50 is 2.7 µM in experiment [1] and 3.9 µM in experiment [2]. In experiment [6], the EC50 is above 20 µM.

On to `Cc1occc(=O)c1OCC(=O)N1CCN(c2cccc(F)c2)CC1`, for which the half-maximal inhibitory concentration (IC50) in experiment [1] was above 10 µM; in experiment [2], 1 µM.

Turning to `COc1cccc(C(=O)N2CCN(CCOc3c(C)occc3=O)CC2)c1`, the IC50 in experiment [1] and in experiment [2] was above 10 µM throughout.

For `CC(C)c1nc(N2CCN(C(=O)C(=O)NCCO)CC2)c(C#N)c2c1CCC2`, in experiment [3], the inhibition result was “Active”. The inhibition in experiment [4] worked out at 50%. Moreover, in experiment [5], the inhibition entry is “inactive”.

For the compound `Cc1occc(=O)c1OCC(=O)N1CCN(c2cccc(Cl)c2)CC1`, in experiment [4], the inhibition came to 50%. Also, the inhibition at 20 µM in experiment [5] was 51%. Further, the figures for the IC50 in experiment [1] and in experiment [2] were 5.9 µM and 9.1 µM, respectively. Besides, the EC50 in experiment [6] is 18.5 µM.

For `CCOC(=O)C(=O)N1CCN(c2nc(-c3ccccc3)c3c(c2C#N)CC(C)(C)OC3)CC1`, the inhibition entry in experiment [3] is “Active”. The inhibition in experiment [4] worked out at 50%. The inhibition entry in experiment [5] is “inactive”.

For `COc1cccc(N2CCN(C(=O)COc3coc(C)cc3=O)CC2)c1`, in experiment [3], the inhibition result is “Active”. Also, the inhibition in experiment [4] was 50%. Also, in experiment [5], the inhibition result was “inactive”.

Take `COc1ccc(N2CCN(C(=O)COc3c(C)occc3=O)CC2)cc1`: the IC50 in experiment [1] is 0.56 µM; in experiment [2], above 10 µM.

Consider `COc1cc(OC)cc(N2CCN(C(=O)COc3c(C)occc3=O)CC2)c1`, for which the half-maximal inhibitory concentration (IC50) in experiment [1] and in experiment [2] was above 10 µM throughout.

`Cc1occc(=O)c1OCCN1CCN(C(=O)c2ccccc2)CC1`: the half-maximal inhibitory concentration (IC50) in experiment [1] was 2.8 µM; in experiment [2] it was above 10 µM.

For `Cc1occc(=O)c1OCC(=O)N1CCN(c2ccccc2)CC1`, the half-inhibitory concentration (IC50) was above 10 µM in experiment [1] and 1.8 µM in experiment [2].

As to `COc1cccc(N2CCN(C(=O)COc3c(C)occc3=O)CC2)c1`, the IC50 is 4.6 µM in experiment [1] and above 10 µM in experiment [2].

Take `Cc1occc(=O)c1OCCN1CCN(C(=O)c2ccccc2[N+](=O)[O-])CC1`: the values for the IC50 in experiment [1] and in experiment [2] were above 10 µM and 3 µM, respectively.

For `CCOC(=O)C(=O)N1CCN(c2nc(C(C)C)c3c(c2C#N)CCC3)CC1`, the inhibition entry in experiment [3] is “Active”. For the same compound, in experiment [4], the inhibition came to 50%. Besides, the inhibition result in experiment [5] is “inactive”.

Take `Cc1occc(=O)c1OCC(=O)N1CCN(C(c2ccccc2)c2ccccc2)CC1`: the IC50 was 7.3 µM in experiment [1] and above 10 µM in experiment [2].

`Cc1nc(N2CCN(C(=O)C(=O)NCCO)CC2)c(C#N)c2c1CCCC2`: the inhibition result in experiment [3] was “Active”. Also, the inhibition in experiment [4] came to 50%. Further, the inhibition entry in experiment [5] is “inactive”.

As to `Cc1occc(=O)c1OCC(=O)N1CCN(c2ccccn2)CC1`, the IC50 in experiment [1] and in experiment [2] was above 10 µM throughout.

Regarding `Cc1occc(=O)c1OCCN1CCN(C(=O)c2ccccc2F)CC1`, the figures for the half-maximal inhibitory concentration (IC50) in experiment [1] and in experiment [2] were 3.4 µM and 5.9 µM, respectively. Besides, the 50% effective concentration (EC50) in experiment [6] is above 20 µM.

Consider `Cc1cccc(C(=O)N2CCN(CCOc3c(C)occc3=O)CC2)c1`, for which the figures for the IC50 in experiment [1] and in experiment [2] were 7.7 µM and above 10 µM, respectively.

For `Cc1occc(=O)c1OCC(=O)N1CCN(c2ncccn2)CC1`, the IC50 in experiment [1] and in experiment [2] was above 10 µM each time.

`Cc1occc(=O)c1OCCN1CCN(C(=O)C(Cl)Cl)CC1`: the IC50 in experiment [1] and in experiment [2] was above 10 µM each time.

By IC50 is commonly meant the midpoint of a concentration-inhibition curve. What is called inhibition is the share of the control response that was lost under treatment. By EC50 is commonly meant the concentration needed to bring the measured effect to its halfway point.
